Compound activity (PubChem)
TMEM16A inh: mouse TMEM16A channel inhibition, primary screen. 310,000 compounds, 1.2% hits. AID 588511. HEK293 TMEM16A/YFP iodide influx fluorescence, ionomycin. normalized B-score (activity score, 25-100; higher = stronger inhibition) at 10 µM. Q8BHY3;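 active = ratio plate-corrected score three or more library SD toward inhibition, starting fluorescence score within five deviations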;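 also: score derived from kinetic fluorescence span divided by baseline fluorescence per well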
Target sequence (Q8BHY3 whole entry, looked up): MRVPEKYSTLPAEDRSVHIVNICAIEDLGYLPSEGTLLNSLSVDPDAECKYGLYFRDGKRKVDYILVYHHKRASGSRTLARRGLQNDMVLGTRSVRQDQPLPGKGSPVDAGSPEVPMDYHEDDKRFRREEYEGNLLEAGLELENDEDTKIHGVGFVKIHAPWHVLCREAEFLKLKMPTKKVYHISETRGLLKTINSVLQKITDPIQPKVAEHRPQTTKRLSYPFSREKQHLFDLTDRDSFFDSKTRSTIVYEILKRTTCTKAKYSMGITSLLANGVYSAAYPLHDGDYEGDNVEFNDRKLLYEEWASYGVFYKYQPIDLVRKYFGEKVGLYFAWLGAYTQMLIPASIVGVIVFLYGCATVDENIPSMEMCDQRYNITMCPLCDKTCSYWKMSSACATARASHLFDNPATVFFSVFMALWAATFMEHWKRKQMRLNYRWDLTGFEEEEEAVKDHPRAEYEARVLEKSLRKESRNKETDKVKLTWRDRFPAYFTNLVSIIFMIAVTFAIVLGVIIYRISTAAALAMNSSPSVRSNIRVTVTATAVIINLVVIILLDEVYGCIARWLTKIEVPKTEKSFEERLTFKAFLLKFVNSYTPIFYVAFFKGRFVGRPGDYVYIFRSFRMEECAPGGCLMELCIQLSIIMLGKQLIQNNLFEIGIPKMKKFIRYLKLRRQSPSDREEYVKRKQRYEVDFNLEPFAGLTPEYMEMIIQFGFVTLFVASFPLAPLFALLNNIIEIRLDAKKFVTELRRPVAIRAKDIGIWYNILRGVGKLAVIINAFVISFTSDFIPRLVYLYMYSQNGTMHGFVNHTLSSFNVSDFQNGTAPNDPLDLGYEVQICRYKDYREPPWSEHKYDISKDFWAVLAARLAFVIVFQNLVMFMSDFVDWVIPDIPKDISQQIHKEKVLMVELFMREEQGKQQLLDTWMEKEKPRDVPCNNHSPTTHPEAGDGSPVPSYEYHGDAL
XBP1 UPR activ: adaptive UPR (XBP1) activation; CHO-XBP1 luciferase reporter, IRE1-XBP1 UPR activation, luminescence; percent of tunicamycin response, DMSO as zero; activation, % at 20 µM; 330,000 compounds, 0.33% hits;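 active = versus positive control, 20 µM dose yields 30% or more activation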
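Material: CHO-XBP1 cells stably carrying IRE1-XBP1-driven luciferase reporter / Amount: 1000 cells per well / Compound: 20 µM, 1% DMSO / Times: 6 h treatment, 37 °C / Detection: luciferase luminescence / Measure: % activation of reporter signal versus tunicamycin and DMSO controls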
Lipid droplet: modulators of hepatic lipid droplet formation; 240,000 compounds, 0.4% hits; AID 1656; inhibition, % at 6.5 µM; AML12 mouse hepatocytes, oleate lipid droplets, BODIPY imaging;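 active = lipid droplet intensity inhibited by at least 50%, with more than 500 cells counted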
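Assay system: AML12 hepatocytes (mouse); Probe or stimulus: oleic acid at 100 µM to induce lipid droplet formation; Dosing: compound at 6.5 µM only; Schedule: compound with oleate, overnight; Detection: fluorescence imaging, 20x objective, two fields per well; Measure: % inhibition of lipid droplet signal.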
TMEM16A act: activates or potentiates the mouse TMEM16A chloride channel; Q8BHY3; HEK293 TMEM16A/YFP-H148Q/I152L, iodide quench fluorescence; hits give low values; B-score at 10 µM; 340,000 compounds, 0.3% hits; AID 623877;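 active = fluorescence-ratio B-score plate-corrected deviation score at least 3 library SD below zero, with starting fluorescence score within 5 deviations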;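 also: channel opened by trigger with iodide after compound preincubation; score built on the fluorescence ratio of max minus min over baseline; more negative score means more quench and so TMEM16A activation or potentiation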
UPR CHOP act: apoptotic UPR (CHOP) activation; CHO-CHOP luciferase reporter, luminescence; percent of tunicamycin response over DMSO baseline; activation, % at 10 µM; 330,000 compounds, 0.34% hits;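 active = at 10 µM dose, activation of 40% or more, normalized to positive control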
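measured by = luciferase luminescence | assay system = CHO-CHOP cells, stable luciferase reporter of PERK-eIF2a-CHOP signalling | amount = 500 reporter cells seeded per well | timing = 6 h compound exposure at 37 °C after overnight seeding | controls = positive tunicamycin 10 µg/mL, negative DMSO alone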
CHOP inhibitor: blocks CHOP induction under ER stress; 220,000 compounds, 3.8% hits; CHO-K1 CHOP-promoter luciferase, tunicamycin-induced, 15-18 h; AID 2732; inhibition, % at 10 µM;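 active = compounds that reduced the stress-induced luciferase reporter signal by more than about 70% of percent inhibition, limit read from the data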
Large screens that a line does not name were inactive. This is a sample that favours compounds with a hit; in the whole collection about 4.2% have one here.

CCOCCCNC(=O)c1cn(C)c2ccc(S(=O)(=O)N3CCCCC3)cc2c1=O	none (no result: CHOP inhibitor)
COc1ccc(-c2cc(C(F)(F)F)nc(N3CCOCC3)n2)cc1	none (no result: Lipid droplet)
O=C(CCCN1C(=O)NC2(CCCC2)C1=O)Nc1ccc(F)cc1	none (no result: TMEM16A inh, Lipid droplet, CHOP inhibitor)
COc1ccccc1C(=O)NC(=O)COC(=O)CCOc1ccc(C)cc1	none (no result: Lipid droplet, CHOP inhibitor)
Cc1sc2nc(SCC(=O)NCc3ccco3)n(CCc3ccccc3)c(=O)c2c1C	CHOP inhibitor 95
CCCOc1ccc(C2CC(=O)Nc3cc(OC)c(OC)cc32)cc1 (stereo not given)	none (no result: CHOP inhibitor)
O=C(CC(=O)Nc1cccc(F)c1)Nc1cccc(F)c1	none (no result: CHOP inhibitor)
O=C(CNC(=O)c1cc(Cl)cc([N+](=O)[O-])c1)NC1CC1	none (no result: TMEM16A inh, Lipid droplet, CHOP inhibitor)
S=C(Nc1cccc2ccccc12)NC1CCCCC1	none
Cn1c(NN)nc2c1c(=O)n(Cc1ccccc1)c(=O)n2C	none (no result: CHOP inhibitor)
O=c1/c(=C\c2cccnc2)sc2nc3ccccc3n12	none (no result: TMEM16A inh, XBP1 UPR activ, UPR CHOP act)
N#CC1=C(N)Nc2nc3ccccc3n2C1c1ccc(Cl)cc1 (stereo not given)	CHOP inhibitor 90
COc1cc(OC)c(NS(=O)(=O)c2cc(Br)cnc2N)cc1Cl	none (no result: CHOP inhibitor)
O=c1[nH]c(Cc2ccccc2)nc2scc(-c3ccccc3)c12	CHOP inhibitor 80
C=CCN(CC=C)CCOc1ccccc1F	none
Cc1ccc(OCC(=O)NNC(=S)NC(=O)C(C)(C)C)c(Br)c1	CHOP inhibitor 92
CCCCC(=O)NC(c1ccccc1OC)c1ccc2cccnc2c1O (stereo not given)	CHOP inhibitor 72
O=C(N/N=C/c1cccc(O)c1)c1cc(-c2ccccc2)nc2ccccc12	none (no result: CHOP inhibitor)
CCCCOC(=O)Nc1nnc(-c2ccccc2OC)s1	CHOP inhibitor 83 (no result: Lipid droplet)
Cc1ccc(OCCNC(=O)CCNC(=O)c2ccc(Cl)cc2)cc1	TMEM16A act -26 (no result: TMEM16A inh, Lipid droplet, CHOP inhibitor)
CN(C)CCC1(C2=CCCC2)CC/C(=C/c2ccc(Cl)cc2)C1=O (stereo not given)	none (no result: TMEM16A inh, XBP1 UPR activ, Lipid droplet, UPR CHOP act, CHOP inhibitor)
COc1ccc(-c2nc(CN3CCN(c4cc(C)nc(C)c4)CC3)c(C)o2)c2ccccc12	none
N=c1c2c(ncn1Cc1ccco1)Oc1c(ccc3ccccc13)C2c1ccccc1 (stereo not given)	CHOP inhibitor 89
CCCC(C)Sc1nc2c([nH]1)c(=S)n(C)c(=O)n2C (stereo not given)	none (no result: TMEM16A inh, XBP1 UPR activ, Lipid droplet, UPR CHOP act, CHOP inhibitor)
O=C(Nc1sc2c(c1C(=O)c1ccc(Cl)cc1)CCCC2)c1cccnc1	CHOP inhibitor 79
CCN1CCN(CC(=O)Nc2cc3c(cc2C(C)=O)OCO3)CC1	none
C#CCOCCOCCOCCNc1nc(N2CCN(C(=O)CCCCCCCCCCNC(=O)[C@H](CCCCN)n3cc(CCCC(=O)O)nn3)CC2)nc(N2CCN(C(=O)CCCCCCCCCCNC(=O)[C@H](CCCN=C(N)N)n3cc(C[C@@H](C)CC)nn3)CC2)n1	TMEM16A inh 100, TMEM16A act -16 (no result: Lipid droplet, CHOP inhibitor)
O=c1[nH]c2cc3c(cc2cc1CN(Cc1ccccc1)Cc1nnnn1Cc1ccco1)OCCO3	none (no result: TMEM16A inh, XBP1 UPR activ, Lipid droplet, UPR CHOP act)
COc1ccccc1/C=N/NC(=Nc1ccc(C)cc1)c1nc2ccccc2s1	none (no result: Lipid droplet, TMEM16A act)
Cn1cnc(S(=O)(=O)Nc2ccccc2C(=O)NCC2CC2)c1	none
Cc1ccc(C(=O)CSc2nnc(-c3c[nH]c4ccccc34)o2)cc1	CHOP inhibitor 95
OC(COc1ccc2ccccc2c1Br)Cn1cnc(-c2ccccc2)c1 (stereo not given)	CHOP inhibitor 76
O=C(Nc1ccn(Cc2ccccc2F)n1)c1ccc(COc2ccccc2Cl)cc1	CHOP inhibitor 74
Cc1occc1C(=O)N1CCN(c2ncccn2)CC1	TMEM16A act -50
CCC(C)Sc1cccc(-c2nc3cc(C)ccn3c2NCc2ccccc2)c1 (stereo not given)	none (no result: Lipid droplet, CHOP inhibitor)
CCOC(=O)Cn1nnnc1CN(Cc1ccccc1)Cc1cc2cc(CC)ccc2[nH]c1=O	TMEM16A inh 25 (no result: Lipid droplet)
CCc1cc2c(=O)n(C(C)C(=O)OC3CCCCC3)cnc2s1 (stereo not given)	CHOP inhibitor 72
Cc1cc(CSc2nc(C)cc(=O)[nH]2)c2ncccc2c1	CHOP inhibitor 87
CCCCCSc1nc2c(cnn2-c2ccccc2)c(=O)[nH]1	CHOP inhibitor 71
NC(=O)NC(CCC(=O)O)C(=O)O (stereo not given)	none (no result: Lipid droplet, CHOP inhibitor)
CCn1c(=O)c(C(=O)NNC(=O)c2ccccc2)c(O)c2ccccc21	none (no result: CHOP inhibitor)
CC(C)C1C(c2ccccc2)NC(c2ccccc2)CC1(O)c1ccc(F)cc1 (stereo not given)	CHOP inhibitor 80
CCCCCc1ccc(-c2ccc(=O)[nH]n2)cc1	CHOP inhibitor 92.8 (no result: Lipid droplet)
COc1ccc(-c2nc3ccccc3[nH]2)cc1	none (no result: CHOP inhibitor)
COc1ccc(CN(CC2CCC(C(=O)O)CC2)C(=S)Nc2ccc(C)c(Cl)c2)cc1 (stereo not given)	none
CC(C)(C)C(=O)N(Cc1ccc(Cl)cc1)c1cnccn1	none (no result: Lipid droplet, CHOP inhibitor)
Cc1[nH]c2ccccc2c1C(=O)/C=C/c1ccccc1	TMEM16A inh 100 (no result: Lipid droplet)
O=C(N/N=C/c1cc(Br)ccc1O)C(=O)Nc1ccccc1OC(F)(F)C(F)F	CHOP inhibitor 77 (no result: XBP1 UPR activ, Lipid droplet, UPR CHOP act)
Cc1ccc(S(=O)(=O)NCC2CCC(C(=O)NCc3cccnc3)CC2)cc1 (stereo not given)	none
Cc1ccc(Cl)cc1N1CCN(Cc2nnnn2Cc2ccco2)CC1	CHOP inhibitor 72 (no result: XBP1 UPR activ, UPR CHOP act)
CC(=O)c1nn(-c2cccc(Br)c2)cc1C(=O)c1ccc(Br)cc1	CHOP inhibitor 78
CN(C)c1c2ccccc2nc2c(F)c(F)c(F)c(F)c12	CHOP inhibitor 70
CCOc1ccc(NC(=O)C2CC(=O)N(CC)C(=Nc3ccc4c(c3)OCO4)S2)cc1 (stereo not given)	CHOP inhibitor 71.6
CC1CN(CC(=O)Nc2ccc(S(N)(=O)=O)cc2)CC(C)O1 (stereo not given)	none (no result: CHOP inhibitor)
Cc1ccc(OCCN(C)C(=O)C2CCC(=O)N(CCCN3CCOCC3)C2)cc1 (stereo not given)	none (no result: CHOP inhibitor)
Cc1ccc(NC(=O)COc2cccc(-n3cnnn3)c2)cc1[N+](=O)[O-]	none (no result: CHOP inhibitor)
CCc1ccc(C(C)NC(=S)NC2CCCCC2)cc1 (stereo not given)	none (no result: CHOP inhibitor)
O=C(NNC1CC(=O)N(c2ccc3c(c2)OCCO3)C1=O)c1ccccc1 (stereo not given)	none (no result: Lipid droplet)
NS(=O)(=O)c1ccc(-c2cccc(/C=C3\SC(=O)NC3=O)c2)cc1	TMEM16A act -4.9 (no result: CHOP inhibitor)
